Laboratory results as given in ChEMBL document CHEMBL4257555, “Small molecule cores demonstrate non-competitive inhibition of lactate dehydrogenase” (Medchemcomm, 2018).
Each block holds one molecule with its values, some of them ahead of it. Active and inactive are the calls of the source. The rule behind the calls is not given here.

What was measured:
[1] = target: L-lactate dehydrogenase B chain (Sus scrofa) (UniProt P00336); assay: Inhibition of oxamate binding to porcine heart LDH assessed as emission maximum at 1000 uM using pyruvate as substrate and NADH as cofactor measured after 2 hrs by fluorescence spectra analysis (reference value: 452.9 +/- 0.3 nanometer)
L-lactate dehydrogenase B chain (Sus scrofa), sequence (P00336 whole entry): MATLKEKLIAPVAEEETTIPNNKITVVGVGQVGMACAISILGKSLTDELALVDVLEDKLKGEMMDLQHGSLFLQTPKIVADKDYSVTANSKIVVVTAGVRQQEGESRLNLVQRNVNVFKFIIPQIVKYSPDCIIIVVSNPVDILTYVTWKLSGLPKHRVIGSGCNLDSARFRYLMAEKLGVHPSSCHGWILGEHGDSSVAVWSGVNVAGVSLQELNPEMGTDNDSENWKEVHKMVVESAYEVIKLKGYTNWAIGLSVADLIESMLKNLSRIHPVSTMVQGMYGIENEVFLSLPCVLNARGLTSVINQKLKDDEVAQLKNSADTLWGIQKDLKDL

[2] = target: L-lactate dehydrogenase B chain (Sus scrofa) (UniProt P00336); assay: Inhibition of porcine heart LDH assessed as enzymatic hydride transfer lifetime using pyruvate as substrate and NADH as cofactor measured after 2 hrs by stopped flow spectrometric analysis (reference value: 3.73 +/- 0.0901 ms)
[3] = target: L-lactate dehydrogenase B chain (Sus scrofa) (UniProt P00336); assay: Binding affinity to porcine heart LDH at 2.14 mM measured every 2 mins for 10 mins by dynamic light scattering analysis
Summary of the method: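 DLS on filtered samples of 80 μN phLDH, 4 μM NADH and 2.14 mM inhibitor in 100 mM sodium phosphate pH 7.2 at room temperature. Autocorrelation functions and particle size distributions collected every 2 min for 10 min.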

[4] = target: L-lactate dehydrogenase B chain (Sus scrofa) (UniProt P00336); assay: Inhibition of oxamate binding to porcine heart LDH assessed as relative fluorescence intensity at 1000 uM using pyruvate as substrate and NADH as cofactor measured after 2 hrs by fluorescence spectra analysis (reference value: 0.775 +/- 0.013 a.u.)
[5] = target: L-lactate dehydrogenase B chain (Sus scrofa) (UniProt P00336); assay: Inhibition of oxamate binding to porcine heart LDH assessed as relative fluorescence intensity at 6 uM using pyruvate as substrate and NADH as cofactor measured after 2 hrs by fluorescence spectra analysis (reference value: 0.775 +/- 0.013 a.u.)
[6] = target: L-lactate dehydrogenase B chain (Sus scrofa) (UniProt P00336); assay: Inhibition of oxamate binding to porcine heart LDH assessed as relative fluorescence intensity at 961 uM using pyruvate as substrate and NADH as cofactor measured after 2 hrs by fluorescence spectra analysis (reference value: 0.775 +/- 0.013 a.u.)
[7] = target: L-lactate dehydrogenase B chain (Sus scrofa) (UniProt P00336); assay: Inhibition of oxamate binding to porcine heart LDH assessed as relative fluorescence intensity at 35 uM using pyruvate as substrate and NADH as cofactor measured after 2 hrs by fluorescence spectra analysis (reference value: 0.775 +/- 0.013 a.u.)
[8] = target: L-lactate dehydrogenase B chain (Sus scrofa) (UniProt P00336); assay: Inhibition of oxamate binding to porcine heart LDH assessed as emission maximum at 6 uM using pyruvate as substrate and NADH as cofactor measured after 2 hrs by fluorescence spectra analysis (reference value: 452.9 +/- 0.36 nanometer)
[9] = target: L-lactate dehydrogenase B chain (Sus scrofa) (UniProt P00336); assay: Inhibition of oxamate binding to porcine heart LDH assessed as emission maximum at 961 uM using pyruvate as substrate and NADH as cofactor measured after 2 hrs by fluorescence spectra analysis (reference value: 452.9 +/- 0.3 nanometer)
[10] = target: L-lactate dehydrogenase B chain (Sus scrofa) (UniProt P00336); assay: Inhibition of oxamate binding to porcine heart LDH assessed as emission maximum at 35 uM using pyruvate as substrate and NADH as cofactor measured after 2 hrs by fluorescence spectra analysis (reference value: 452.9 +/- 0.3 nanometer)
[11] = target: L-lactate dehydrogenase B chain (Sus scrofa) (UniProt P00336); assay: Activation of porcine heart LDH at 1 mM using pyruvate as substrate and NADH as cofactor measured after 2 hrs by stopped-flow spectrometric method relative to control
Summary of the method: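 Pig heart LDH buffer-exchanged into 100 mM sodium phosphate pH 7.2, then preincubated 2 h at 4 °C with inhibitor. Final: 5 nN enzyme, 100 μM NADH, 300 μM sodium pyruvate, 37 °C. Stopped-flow mixing of enzyme:NADH:inhibitor with pyruvate, NADH loss read at 340 nm. Initial rates are linear fits averaged over five shots and expressed relative to uninhibited enzyme.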

CC(=O)Nc1cccc(O)c1 [12] = assay: Non-competitive inhibition of porcine heart LDH assessed as Kcat for cofactor at 50 uM using pyruvate as substrate and NADH as cofactor measured after 2 hrs by Michaelis-Menten plot analysis (reference value: 221 +/- 10 /sec); details: Sus scrofa
CC(=O)Nc1cccc(O)c1 [13] = assay: Non-competitive inhibition of porcine heart LDH assessed as apparent Km for cofactor at 300 uM using pyruvate as substrate and NADH as cofactor measured after 2 hrs by Michaelis-Menten plot analysis (reference value: 8 +/- 2 uM); details: Sus scrofa
CC(=O)Nc1cccc(O)c1 [14] = assay: (§1) Mixed inhibition of porcine heart LDH assessed as apparent Km for substrate at 300 uM using pyruvate as substrate and NADH as cofactor measured after 2 hrs by Michaelis-Menten plot analysis (reference value: 73 +/- 10 uM); details: Sus scrofa
NC(=O)c1cc(O)cc(O)c1 [15] = assay: as §1; details: Sus scrofa
CC(=O)Nc1cccc(O)c1 [16] = assay: (§2) Mixed inhibition of porcine heart LDH assessed as apparent Km for substrate at 100 uM using pyruvate as substrate and NADH as cofactor measured after 2 hrs by Michaelis-Menten plot analysis (reference value: 73 +/- 10 uM); details: Sus scrofa
NC(=O)c1cc(O)cc(O)c1 [17] = assay: as §2; details: Sus scrofa
NC(=O)c1cc(O)cc(O)c1 [18] = assay: Mixed inhibition of porcine heart LDH assessed as substrate Kcat at 50 uM using pyruvate as substrate and NADH as cofactor measured after 2 hrs by Michaelis-Menten plot analysis (reference value: 319 +/- 8 /sec); details: Sus scrofa
CC(=O)Nc1cccc(O)c1 [19] = assay: (§3) Mixed inhibition of porcine heart LDH assessed as apparent Km for substrate at 25 uM using pyruvate as substrate and NADH as cofactor measured after 2 hrs by Michaelis-Menten plot analysis (reference value: 73 +/- 10 uM); details: Sus scrofa
NC(=O)c1cc(O)cc(O)c1 [20] = assay: as §3; details: Sus scrofa
CC(=O)Nc1cccc(O)c1 [21] = assay: Mixed inhibition of porcine heart LDH assessed as substrate Kcat at 300 uM using pyruvate as substrate and NADH as cofactor measured after 2 hrs by Michaelis-Menten plot analysis (reference value: 232 +/- 13 /sec); details: Sus scrofa
CC(=O)Nc1cccc(O)c1 [22] = assay: Mixed inhibition of porcine heart LDH assessed as substrate Kcat at 10 uM using pyruvate as substrate and NADH as cofactor measured after 2 hrs by Michaelis-Menten plot analysis (reference value: 232 +/- 13 /sec); details: Sus scrofa
NC(=O)c1cc(O)cc(O)c1 [23] = assay: Mixed inhibition of porcine heart LDH assessed as substrate Kcat at 300 uM using pyruvate as substrate and NADH as cofactor measured after 2 hrs by Michaelis-Menten plot analysis (reference value: 319 +/- 8 /sec); details: Sus scrofa
CC(=O)Nc1cccc(O)c1 [24] = assay: (§4) Mixed inhibition of porcine heart LDH assessed as apparent Km for substrate at 10 uM using pyruvate as substrate and NADH as cofactor measured after 2 hrs by Michaelis-Menten plot analysis (reference value: 73 +/- 10 uM); details: Sus scrofa
NC(=O)c1cc(O)cc(O)c1 [25] = assay: as §4; details: Sus scrofa
CC(=O)Nc1cccc(O)c1 [26] = assay: Mixed inhibition of porcine heart LDH assessed as substrate Kcat at 100 uM using pyruvate as substrate and NADH as cofactor measured after 2 hrs by Michaelis-Menten plot analysis (reference value: 232 +/- 13 /sec); details: Sus scrofa
CC(=O)Nc1cccc(O)c1 [27] = assay: Non-competitive inhibition of porcine heart LDH assessed as Kcat for cofactor at 300 uM using pyruvate as substrate and NADH as cofactor measured after 2 hrs by Michaelis-Menten plot analysis (reference value: 221 +/- 10 /sec); details: Sus scrofa
NC(=O)c1cc(O)cc(O)c1 [28] = assay: Mixed inhibition of porcine heart LDH assessed as substrate Kcat at 10 uM using pyruvate as substrate and NADH as cofactor measured after 2 hrs by Michaelis-Menten plot analysis (reference value: 319 +/- 8 /sec); details: Sus scrofa
CC(=O)Nc1cccc(O)c1 [29] = assay: Mixed inhibition of porcine heart LDH assessed as substrate Kcat at 25 uM using pyruvate as substrate and NADH as cofactor measured after 2 hrs by Michaelis-Menten plot analysis (reference value: 232 +/- 13 /sec); details: Sus scrofa
CC(=O)Nc1cccc(O)c1 [30] = assay: (§5) Mixed inhibition of porcine heart LDH assessed as apparent Km for substrate at 50 uM using pyruvate as substrate and NADH as cofactor measured after 2 hrs by Michaelis-Menten plot analysis (reference value: 73 +/- 10 uM); details: Sus scrofa
NC(=O)c1cc(O)cc(O)c1 [31] = assay: as §5; details: Sus scrofa
NC(=O)c1cc(O)cc(O)c1 [32] = assay: Mixed inhibition of porcine heart LDH assessed as substrate Kcat at 25 uM using pyruvate as substrate and NADH as cofactor measured after 2 hrs by Michaelis-Menten plot analysis (reference value: 319 +/- 8 /sec); details: Sus scrofa
CC(=O)Nc1cccc(O)c1 [33] = assay: Mixed inhibition of porcine heart LDH assessed as substrate Kcat at 50 uM using pyruvate as substrate and NADH as cofactor measured after 2 hrs by Michaelis-Menten plot analysis (reference value: 232 +/- 13 /sec); details: Sus scrofa
NC(=O)c1cc(O)cc(O)c1 [34] = assay: Mixed inhibition of porcine heart LDH assessed as substrate Kcat at 100 uM using pyruvate as substrate and NADH as cofactor measured after 2 hrs by Michaelis-Menten plot analysis (reference value: 319 +/- 8 /sec); details: Sus scrofa
CC(=O)Nc1cccc(O)c1 [35] = assay: Non-competitive inhibition of porcine heart LDH assessed as apparent Km for cofactor at 50 uM using pyruvate as substrate and NADH as cofactor measured after 2 hrs by Michaelis-Menten plot analysis (reference value: 8 +/- 2 uM); details: Sus scrofa

L-lactate dehydrogenase B chain (Sus scrofa), P00336, sequence (P00336 whole entry): as above

- Activity [1]: 449 nm
- TIME [2]: 1.09e-06 h
- Activity [3]: Active
- RFU [4]: 0.793 a.u.
Molecule: CC(=O)Nc1cccc(O)c1

- Activity [3]: Active
Molecule: CC(=O)Nc1ccccc1

- RFU [5]: 0.764 a.u.
- RFU [6]: 0.773 a.u.
- RFU [7]: 0.759 a.u.
- Activity [8]: 453 nm
- Activity [9]: 455 nm
- Activity [3]: Active
- Activity [10]: 453 nm
Molecule: NC(=O)c1cc(O)cc(O)c1

- Activity [11]: < 24%
Molecule: N[C@@H](Cc1c[nH]c2ccccc12)C(=O)O

Molecule: L-lactate dehydrogenase B chain (Sus scrofa), P00336
- kcat (CC(=O)Nc1cccc(O)c1 [12]): 190 s⁻¹
- Km (CC(=O)Nc1cccc(O)c1 [13]): 7 µM
- Km (CC(=O)Nc1cccc(O)c1 [14]): 133 µM
- Km (NC(=O)c1cc(O)cc(O)c1 [15]): 111 µM
- Km (CC(=O)Nc1cccc(O)c1 [16]): 163 µM
- Km (NC(=O)c1cc(O)cc(O)c1 [17]): 116 µM
- kcat (NC(=O)c1cc(O)cc(O)c1 [18]): 242 s⁻¹
- Km (CC(=O)Nc1cccc(O)c1 [19]): 98 µM
- Km (NC(=O)c1cc(O)cc(O)c1 [20]): 90 µM
- kcat (CC(=O)Nc1cccc(O)c1 [21]): 132 s⁻¹
- kcat (CC(=O)Nc1cccc(O)c1 [22]): 211 s⁻¹
- kcat (NC(=O)c1cc(O)cc(O)c1 [23]): 176 s⁻¹
- Km (CC(=O)Nc1cccc(O)c1 [24]): 98 µM
- Km (NC(=O)c1cc(O)cc(O)c1 [25]): 87 µM
- kcat (CC(=O)Nc1cccc(O)c1 [26]): 211 s⁻¹
- kcat (CC(=O)Nc1cccc(O)c1 [27]): 191 s⁻¹
- kcat (NC(=O)c1cc(O)cc(O)c1 [28]): 281 s⁻¹
- kcat (CC(=O)Nc1cccc(O)c1 [29]): 190 s⁻¹
- Km (CC(=O)Nc1cccc(O)c1 [30]): 155 µM
- Km (NC(=O)c1cc(O)cc(O)c1 [31]): 102 µM
- kcat (NC(=O)c1cc(O)cc(O)c1 [32]): 229 s⁻¹
- kcat (CC(=O)Nc1cccc(O)c1 [33]): 175 s⁻¹
- kcat (NC(=O)c1cc(O)cc(O)c1 [34]): 216 s⁻¹
- Km (CC(=O)Nc1cccc(O)c1 [35]): 7 µM
